Data as given in ChEMBL document CHEMBL1139869, “Design and synthesis of novel quinolinone-3-aminoamides and their alpha-lipoic acid adducts as antioxidant and anti-inflammatory agents” (2007).
Calls of active or inactive are those of the source. No cut-off for these calls is given here.

Experiments:
[1] = Antioxidant activity assessed as DMSO hydroxyl radical scavenging activity at 0.1 mM; assay type: functional
How it was run: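 Hydroxyl radicals generated by Fe3+/ascorbic acid; reaction mix contained EDTA 0.1 mM, Fe3+ 167 µM, DMSO 33 mM and ascorbic acid 10 mM in 50 mM phosphate buffer pH 7.4, with test compound at 0.1 mM. Incubated 30 min at 37 °C, then stopped with trichloroacetic acid (17% w/v). Formaldehyde from DMSO oxidation was measured by the Nash method at 425 nm. At least triplicate.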

[2] = Antioxidant activity assessed as DPPH reducing activity at 0.5 mM after 20 mins; assay type: functional; set-up: scale not given: the % may be the effect or the level left
How it was run: (§1)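 DPPH in absolute ethanol was mixed with an equal volume of compound in ethanol (0.1 or 0.5 mM); ethanol served as control. Absorbance at 517 nm was read after 20 and 60 min at room temperature. At least triplicate.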

Rattus norvegicus = assay: Inhibition of carrageenan-induced Fischer 344 rat paw edema at 0.01 mmol/kg, ip; assay type: functional; settings: Fischer 344, ip
How it was run: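 Fischer 344 rats (150-200 g), both sexes, pregnant females excluded; 6-15 per group. Paw edema was induced by intradermal injection of 0.1 mL 2% carrageenin in water into the right hind paw. Compound at 0.01 mmol/kg, suspended in water with a few drops of Tween 80, was given ip at the same time. Rats were euthanized at 3.5 h. Injected minus uninjected paw weight was expressed as % inhibition versus water-treated controls. Mean of two experiments.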

[3] = Antioxidant activity assessed as DPPH reducing activity at 0.1 mM after 20 mins; assay type: functional; set-up: scale not given: the % may be the effect or the level left; how it was run: as §1
[4] = molecular target: T1, Seed linoleate 13S-lipoxygenase-1 (Glycine max) (UniProt P08170); assay: Inhibition of soybean lipoxygenase at 0.1 mM
T1 sequence (whole entry): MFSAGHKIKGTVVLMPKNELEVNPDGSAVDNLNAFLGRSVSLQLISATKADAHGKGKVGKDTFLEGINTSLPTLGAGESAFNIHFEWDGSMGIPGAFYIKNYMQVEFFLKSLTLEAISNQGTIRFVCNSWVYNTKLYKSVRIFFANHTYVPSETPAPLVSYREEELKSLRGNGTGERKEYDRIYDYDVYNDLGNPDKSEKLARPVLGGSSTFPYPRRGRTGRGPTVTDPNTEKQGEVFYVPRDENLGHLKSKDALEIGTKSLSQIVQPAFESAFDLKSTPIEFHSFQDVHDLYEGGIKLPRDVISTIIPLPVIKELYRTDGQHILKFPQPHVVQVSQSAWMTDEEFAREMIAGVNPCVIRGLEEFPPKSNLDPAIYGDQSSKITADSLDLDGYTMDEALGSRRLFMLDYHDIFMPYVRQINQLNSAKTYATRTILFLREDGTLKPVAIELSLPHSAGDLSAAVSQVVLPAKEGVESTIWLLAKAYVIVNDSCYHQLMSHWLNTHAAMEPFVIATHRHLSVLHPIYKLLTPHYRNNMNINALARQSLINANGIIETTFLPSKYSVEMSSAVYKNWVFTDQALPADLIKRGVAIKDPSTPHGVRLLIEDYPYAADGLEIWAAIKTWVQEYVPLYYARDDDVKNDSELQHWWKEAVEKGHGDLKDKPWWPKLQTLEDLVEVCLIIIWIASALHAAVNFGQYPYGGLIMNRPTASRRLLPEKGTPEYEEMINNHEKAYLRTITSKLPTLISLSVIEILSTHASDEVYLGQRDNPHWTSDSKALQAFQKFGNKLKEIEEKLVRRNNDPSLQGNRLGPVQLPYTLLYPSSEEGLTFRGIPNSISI
How it was run: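 Soybean lipoxygenase solution (1/9 × 10⁴ w/v in saline) was incubated at room temperature with sodium linoleate (0.1 mM) and compound dissolved in ethanol. UV absorbance-based read-out. At least triplicate.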

[5] = Antioxidant activity assessed as DPPH reducing activity at 0.5 mM after 60 mins; assay type: functional; set-up: scale not given: the % may be the effect or the level left; how it was run: as §1
[6] = Antioxidant activity assessed as DPPH reducing activity at 0.1 mM after 60 mins; assay type: functional; set-up: scale not given: the % may be the effect or the level left; how it was run: as §1

Cn1c(=O)c(C(=O)NCCN)c(O)c2ccccc21
Activity [1]: 40.1% | Activity [2]: 20.9% | inhibition in vivo at 10 µmol/kg (Rattus norvegicus): 67% | Activity [3]: 5.6% | inhibition [4]: 99.5% | Activity [5]: 37.1% | Activity [6]: 11.5%

Cn1c(=O)c(C(=O)Nc2ccccc2N)c(O)c2ccccc21
Activity [1]: 60.5% | Activity [2]: 28.8% | inhibition in vivo at 10 µmol/kg (Rattus norvegicus): 85.3% | Activity [3]: 6% | inhibition [4]: 71.3% | Activity [5]: 41.4% | Activity [6]: 13.5%

Nc1ccc(NC(=O)c2c(O)c3ccccc3n(-c3ccccc3)c2=O)cc1
Activity [1]: 10% | Activity [2]: 94.4% | inhibition in vivo at 10 µmol/kg (Rattus norvegicus): 56.4% | Activity [3]: 89% | inhibition [4]: 58.9% | Activity [5]: 89.2% | Activity [6]: 88.3%

COC(=O)c1c(O)c2ccccc2n(C)c1=O
Activity [1]: 45% | Activity [2]: 17.5% | inhibition in vivo at 10 µmol/kg (Rattus norvegicus): 58.8% | Activity [3]: 8.3% | inhibition [4]: 72.4% | Activity [5]: 18.4% | Activity [6]: 7.4%

O=C(CCCCC1CCSS1)Nc1ccccc1NC(=O)c1c(O)c2ccccc2n(-c2ccccc2)c1=O (stereo unspecified)
Activity [1]: inactive | Activity [2]: 11% | inhibition in vivo at 10 µmol/kg (Rattus norvegicus): 63% | Activity [3]: 9.7% | inhibition [4]: 100% | Activity [5]: 28.5% | Activity [6]: 16.1%

Cn1c(=O)c(C(=O)NCCCCCCNC(=O)CCCCC2CCSS2)c(O)c2ccccc21 (stereo unspecified)
Activity [1]: 28.6% | Activity [2]: 28.4% | inhibition in vivo at 10 µmol/kg (Rattus norvegicus): 53% | Activity [3]: 9.1% | inhibition [4]: 79.1% | Activity [5]: 38.8% | Activity [6]: 13%

O=C(CCCCC1CCSS1)NCCNC(=O)c1c(O)c2ccccc2n(-c2ccccc2)c1=O (stereo unspecified)
Activity [1]: 0% | Activity [2]: inactive | inhibition in vivo at 10 µmol/kg (Rattus norvegicus): 45.5% | Activity [3]: 6.4% | Activity [4]: inactive | Activity [5]: 14.1% | Activity [6]: 7.8%

Nc1ccccc1NC(=O)c1c(O)c2ccccc2n(-c2ccccc2)c1=O
Activity [1]: 98% | Activity [2]: 21.3% | inhibition in vivo at 10 µmol/kg (Rattus norvegicus): 48.5% | Activity [3]: 9.4% | Activity [4]: inactive | Activity [5]: 34.7% | Activity [6]: 16.3%

COc1ccc2c(c1)c(CC(=O)O)c(C)n2C(=O)c1ccc(Cl)cc1 [INDOMETHACIN]
inhibition in vivo at 10 µmol/kg (Rattus norvegicus): 47%

NCCCCCCNC(=O)c1c(O)c2ccccc2n(-c2ccccc2)c1=O
Activity [1]: 27.1% | Activity [2]: 19.3% | inhibition in vivo at 10 µmol/kg (Rattus norvegicus): 68.8% | Activity [3]: 11.6% | inhibition [4]: 17.6% | Activity [5]: 28.1% | Activity [6]: 17.5%

Cc1c(C)c2c(c(C)c1O)CCC(C)(C(=O)O)O2 (stereo unspecified)
Activity [1]: 88.2%

COC(=O)c1c(O)c2ccccc2n(-c2ccccc2)c1=O
Activity [1]: 95% | Activity [2]: 16.8% | inhibition in vivo at 10 µmol/kg (Rattus norvegicus): 37.1% | Activity [3]: 9.1% | inhibition [4]: 100% | Activity [5]: 19.3% | Activity [6]: 9.1%

Cn1c(=O)c(C(=O)NCCCCCCN)c(O)c2ccccc21
Activity [1]: 59.3% | Activity [2]: 13.7% | inhibition in vivo at 10 µmol/kg (Rattus norvegicus): 68.5% | Activity [3]: 3.1% | inhibition [4]: 92.1% | Activity [5]: 21.9% | Activity [6]: 8.3%

CC(Cc1ccc(O)c(O)c1)C(C)Cc1ccc(O)c(O)c1 (stereo unspecified)
Activity [2]: 96.5% | Activity [5]: 98%

Cn1c(=O)c(C(=O)Nc2ccc(N)cc2)c(O)c2ccccc21
Activity [1]: 20.7% | Activity [2]: 85.1% | inhibition in vivo at 10 µmol/kg (Rattus norvegicus): 69.5% | Activity [3]: 90.2% | inhibition [4]: 50.8% | Activity [5]: 83.7% | Activity [6]: 88.1%

Cn1c(=O)c(C(=O)NCCNC(=O)CCCCC2CCSS2)c(O)c2ccccc21 (stereo unspecified)
Activity [1]: 67.9% | Activity [2]: 28.8% | inhibition in vivo at 10 µmol/kg (Rattus norvegicus): 48.2% | Activity [3]: 10.9% | inhibition [4]: 66.5% | Activity [5]: 40.1% | Activity [6]: 3.4%

NCCNC(=O)c1c(O)c2ccccc2n(-c2ccccc2)c1=O
Activity [1]: 78.6% | Activity [2]: 1.4% | inhibition in vivo at 10 µmol/kg (Rattus norvegicus): 68.1% | Activity [3]: 7.2% | inhibition [4]: 82.3% | Activity [5]: 7.9% | Activity [6]: 10%

O=C(O)CCCCC1CCSS1 (stereo not drawn) [LIPOIC ACID, ALPHA]
Activity [1]: 38.6% | Activity [2]: 5.2% | inhibition in vivo at 10 µmol/kg (Rattus norvegicus): 29.6% | Activity [3]: 20.3% | inhibition [4]: 29.1% | Activity [5]: 6.8% | Activity [6]: 27.1%

O=C(CCCCC1CCSS1)NCCCCCCNC(=O)c1c(O)c2ccccc2n(-c2ccccc2)c1=O (stereo unspecified)
Activity [1]: inactive | Activity [2]: 23.9% | inhibition in vivo at 10 µmol/kg (Rattus norvegicus): 50% | Activity [3]: 6.2% | inhibition [4]: 64% | Activity [5]: 29.5% | Activity [6]: 10.2%
